Source: PubChem
PMI act hi M6P: increases human PMI activity with near-saturating mannose 6-phosphate. 190,000 compounds, 0.34% hits. activation factor at 20 µM. coupled PMI enzyme assay, resazurin fluorescence, 20 min; active compounds read high; 1 = untreated enzyme, 0 = substrate-free blank;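 active = activation factor of 2 or more at 20 µM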
Target sequence (P34949 whole entry, looked up): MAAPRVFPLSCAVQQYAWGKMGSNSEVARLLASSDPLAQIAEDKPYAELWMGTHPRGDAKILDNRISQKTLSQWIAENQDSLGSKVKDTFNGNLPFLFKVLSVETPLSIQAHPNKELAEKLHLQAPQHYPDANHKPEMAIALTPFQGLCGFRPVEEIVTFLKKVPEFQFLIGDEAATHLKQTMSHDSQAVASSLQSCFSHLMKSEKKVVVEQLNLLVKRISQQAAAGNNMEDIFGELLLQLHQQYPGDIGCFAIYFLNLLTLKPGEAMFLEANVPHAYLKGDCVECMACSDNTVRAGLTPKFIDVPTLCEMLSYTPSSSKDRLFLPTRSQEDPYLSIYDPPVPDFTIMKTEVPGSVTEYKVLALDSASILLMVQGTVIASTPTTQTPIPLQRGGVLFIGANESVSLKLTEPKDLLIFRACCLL
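test system = human PMI in coupled enzyme assay | medium = HEPES-buffered pH 7.4 with magnesium and detergent | also added = 1.0 mM mannose-6-phosphate substrate with 0.22 mM NADP+ | compound = 20 µM single dose | times = 20 min incubation at room temperature | measured by = resorufin fluorescence (Ex 544/Em 590 nm) from resazurin via diaphorase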
TNAP inh no acc: TNAP (human) inhibition, acceptor-free conditions; P05186; purified TNAP, CDP-star luminescence, 30 min; inhibition, % at 20 µM; 200,000 compounds, 0.26% hits;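 active = tissue-nonspecific alkaline phosphatase inhibition above about 50% at 20 µM in the single-dose screen, limit read from the data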
TNAP act hi DEA: activators of human TNAP at high phosphate acceptor concentration | activation factor at 20 µM | 200,000 tested, under 10 active | purified TNAP, CDP-star luminescence, 1 M DEA, 30 min; active compounds read high; 0 = EDTA background, 1 = DMSO-only activity | P05186;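 active = activation factor at least 2 at 20 µM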
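Assay system: human TNAP; Input: enzyme diluted 1/800 final; Reagent: CDP-star luminogenic substrate at 100 µM final; Timing: 30 min, room temperature; Signal: luminescence; Evaluation: TNAP activation factor scaled between EDTA and DMSO control wells.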
TNAP inh hi DEA: TNAP (human) inhibition, high acceptor; purified TNAP, CDP-star luminescence, 1 M DEA; inhibition, % at 20 µM; 200,000 compounds, 0.03% hits;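 active = over 50% inhibition of tissue-nonspecific alkaline phosphatase at 20 µM in the single-dose screen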
PMI activator: increases human mannose-6-phosphate isomerase activity; AID 1214; activation factor at 20 µM; P34949; 190,000 compounds, 0.005% hits; purified human PMI, coupled resazurin fluorescence, 20 min; active compounds read high; 1 = vehicle control, 0 substrate-free wells;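 active = activation factor of 2 or more at 20 µM, relative to plate controls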
A number is an active result. Most compounds without a hit are left out; they make up all but 0.62% or so of the library.

Results for Nc1nc(SCC(=O)N2CCc3ccccc32)[nH]c(=O)c1-c1ccccc1 ?
PMI act hi M6P: inactive; TNAP inh no acc: 66.4; TNAP act hi DEA: inactive; TNAP inh hi DEA: inactive; PMI activator: inactive

What do the screens show for `CCC(=O)NC1OC(CO)C(O)C(O)C1O` (centres undefined)?
PMI act hi M6P: inactive; TNAP inh no acc: inactive; TNAP act hi DEA: inactive; TNAP inh hi DEA: inactive; PMI activator: inactive

What do the screens show for `O=C(O)c1cc(-c2cccc([N+](=O)[O-])c2)n[nH]1`?
PMI act hi M6P: inactive; TNAP inh no acc: inactive; TNAP act hi DEA: inactive; TNAP inh hi DEA: inactive; PMI activator: inactive

Results for COc1ccc(C(=O)/C=C2\NCC3c4ccccc4CCN3C2=O)cc1 (centres undefined) ?
PMI act hi M6P: 2.4; TNAP inh no acc: inactive; TNAP act hi DEA: inactive; TNAP inh hi DEA: inactive; PMI activator: inactive

Results for Fc1ccc(N2Cc3ccsc3C=N2)cc1 ?
PMI act hi M6P: inactive; TNAP inh no acc: inactive; TNAP act hi DEA: inactive; TNAP inh hi DEA: inactive; PMI activator: inactive

What do the screens show for `Oc1[nH]c2ccccc2c1N=NC(=S)NCCc1ccccc1`?
PMI act hi M6P: inactive; TNAP inh no acc: inactive; TNAP act hi DEA: inactive; TNAP inh hi DEA: inactive; PMI activator: inactive

Results for COc1ccc(-c2[nH]ncc2CN2CCN(Cc3cccs3)CC2)c(F)c1 ?
PMI act hi M6P: inactive; TNAP inh no acc: 63; TNAP act hi DEA: inactive; TNAP inh hi DEA: inactive; PMI activator: inactive

How did Cc1cc(NC(=O)CSc2n[nH]c(-c3cccs3)n2)no1 do in these assays?
PMI act hi M6P: inactive; TNAP inh no acc: inactive; TNAP act hi DEA: inactive; TNAP inh hi DEA: inactive; PMI activator: inactive

What do the screens show for `CC1N(O)C(c2ccc(Cl)cc2Cl)N(O)C1(C)C` (centres undefined)?
PMI act hi M6P: 2; TNAP inh no acc: inactive; TNAP act hi DEA: inactive; TNAP inh hi DEA: inactive; PMI activator: inactive

What do the screens show for `O=C(Cc1ccc(Cl)c(Cl)c1)Nc1ccc2[nH]c(=O)[nH]c2c1`?
PMI act hi M6P: inactive; TNAP inh no acc: inactive; TNAP act hi DEA: inactive; TNAP inh hi DEA: inactive; PMI activator: inactive

What do the screens show for `CC(=O)c1sc(NC(=O)CCCOc2ccc(Cl)cc2)nc1C`?
PMI act hi M6P: inactive; TNAP inh no acc: inactive; TNAP act hi DEA: inactive; TNAP inh hi DEA: inactive; PMI activator: inactive

Results for CCc1[nH]nc2c1C(C1C=CCCC1)C(C#N)=C(N)O2 (centres undefined) ?
PMI act hi M6P: inactive; TNAP inh no acc: 70; TNAP act hi DEA: inactive; TNAP inh hi DEA: inactive; PMI activator: inactive

How did Cc1ccc(S(=O)(=O)Nc2ccc(O)c(Sc3ncn[nH]3)c2)cc1 do in these assays?
PMI act hi M6P: inactive; TNAP inh no acc: 74; TNAP act hi DEA: inactive; TNAP inh hi DEA: inactive; PMI activator: inactive

How did O=C(NNc1ccc([N+](=O)[O-])cc1)c1ccccc1Cl do in these assays?
PMI act hi M6P: inactive; TNAP inh no acc: inactive; TNAP act hi DEA: inactive; TNAP inh hi DEA: inactive; PMI activator: inactive

What do the screens show for `O=C(c1ccccc1Sc1ccc([N+](=O)[O-])cc1Cl)N1CCOCC1`?
PMI act hi M6P: 2.1; TNAP inh no acc: inactive; TNAP act hi DEA: inactive; TNAP inh hi DEA: inactive; PMI activator: inactive

Results for CN(C(=O)COC(=O)c1ccc2c(=O)n3c(nc2c1)CCC3)C1CCS(=O)(=O)C1 (centres undefined) ?
PMI act hi M6P: inactive; TNAP inh no acc: inactive; TNAP act hi DEA: inactive; TNAP inh hi DEA: inactive; PMI activator: inactive

How did CC(C)(/C=N/NC(=O)CSCc1ccc(Cl)cc1)CCC#N do in these assays?
PMI act hi M6P: inactive; TNAP inh no acc: inactive; TNAP act hi DEA: inactive; TNAP inh hi DEA: inactive; PMI activator: inactive

Results for COc1ccc(OC)c(S(=O)(=O)Nc2ccc(O)c(Sc3ncn[nH]3)c2)c1 ?
PMI act hi M6P: inactive; TNAP inh no acc: 74; TNAP act hi DEA: inactive; TNAP inh hi DEA: inactive; PMI activator: inactive

How did c1ccc(CCC2CCCCN2Cc2nc(-c3ccc4c(c3)OCO4)no2)nc1 (centres undefined) do in these assays?
PMI act hi M6P: inactive; TNAP inh no acc: inactive; TNAP act hi DEA: inactive; TNAP inh hi DEA: inactive; PMI activator: inactive

How did Cc1cc(=S)cc(C)n1CCCO do in these assays?
PMI act hi M6P: 2; TNAP inh no acc: inactive; TNAP act hi DEA: inactive; TNAP inh hi DEA: inactive; PMI activator: inactive

What do the screens show for `O=c1c(N2CCCCC2)coc2ccccc12`?
PMI act hi M6P: 2; TNAP inh no acc: inactive; TNAP act hi DEA: inactive; TNAP inh hi DEA: inactive; PMI activator: inactive

Results for COc1ccc(-c2[nH]ncc2CN(C)C(C)c2ccncn2)c(F)c1 (centres undefined) ?
PMI act hi M6P: inactive; TNAP inh no acc: 63.0; TNAP act hi DEA: inactive; TNAP inh hi DEA: inactive; PMI activator: inactive

Results for O=c1[nH]c2cc(Cl)ccc2n1-c1ccccc1 ?
PMI act hi M6P: inactive; TNAP inh no acc: 68.9; TNAP act hi DEA: inactive; TNAP inh hi DEA: inactive; PMI activator: inactive

What do the screens show for `Cc1n[nH]c(C)c1S(=O)(=O)N1CCOCC1`?
PMI act hi M6P: inactive; TNAP inh no acc: 57; TNAP act hi DEA: inactive; TNAP inh hi DEA: inactive; PMI activator: inactive

How did CC(=O)c1cn(Cc2ccccc2)c(=O)n(Cc2ccc(F)cc2)c1=O do in these assays?
PMI act hi M6P: inactive; TNAP inh no acc: inactive; TNAP act hi DEA: inactive; TNAP inh hi DEA: inactive; PMI activator: inactive

Results for CC1C(=O)NN=C1C(=O)N/N=C\c1ccc(O)cc1O (centres undefined) ?
PMI act hi M6P: inactive; TNAP inh no acc: 72.5; TNAP act hi DEA: inactive; TNAP inh hi DEA: inactive; PMI activator: inactive

Results for COc1ccc(Cn2nnnc2C(c2ccc(N(C)C)cc2)N2CCC(C(N)=O)CC2)cc1 (centres undefined) ?
PMI act hi M6P: inactive; TNAP inh no acc: inactive; TNAP act hi DEA: inactive; TNAP inh hi DEA: inactive; PMI activator: inactive

What do the screens show for `COc1cccc(C2C=C(Nc3ccccc3)C(=O)N2c2ccccc2)c1` (centres undefined)?
PMI act hi M6P: 2.2; TNAP inh no acc: inactive; TNAP act hi DEA: inactive; TNAP inh hi DEA: inactive; PMI activator: inactive

How did CSc1nc(-c2ccc(Cl)cc2)nn1S(=O)(=O)c1ccccc1 do in these assays?
PMI act hi M6P: inactive; TNAP inh no acc: inactive; TNAP act hi DEA: inactive; TNAP inh hi DEA: inactive; PMI activator: inactive

What do the screens show for `CN=c1scc(-c2ccco2)n1/N=C/c1ccc(O)c(O)c1`?
PMI act hi M6P: inactive; TNAP inh no acc: 67.4; TNAP act hi DEA: inactive; TNAP inh hi DEA: inactive; PMI activator: inactive

How did CCOC(=O)C(C)On1c(-c2ccc(Cl)cc2)nc2ccc([N+](=O)[O-])cc21 (centres undefined) do in these assays?
PMI act hi M6P: 2; TNAP inh no acc: inactive; TNAP act hi DEA: inactive; TNAP inh hi DEA: inactive; PMI activator: inactive

Results for CN(C)c1ccc(/C=C2/NC(=O)NC2=O)cc1 ?
PMI act hi M6P: inactive; TNAP inh no acc: inactive; TNAP act hi DEA: inactive; TNAP inh hi DEA: inactive; PMI activator: inactive

How did COc1ccccc1CCc1nnc(CCC(=O)N(C)Cc2cccc3ncccc23)o1 do in these assays?
PMI act hi M6P: inactive; TNAP inh no acc: inactive; TNAP act hi DEA: inactive; TNAP inh hi DEA: inactive; PMI activator: inactive

How did Cc1ccc(-c2nnnn2C2C/C(=N\NC(N)=S)C3OCC2O3)cc1 (centres undefined) do in these assays?
PMI act hi M6P: inactive; TNAP inh no acc: inactive; TNAP act hi DEA: inactive; TNAP inh hi DEA: inactive; PMI activator: inactive
